This note sets out measurements from ChEMBL document CHEMBL4138159, “Design, synthesis and evaluation of amino-substituted 1H-phenalen-1-ones as anti-leishmanial agents” (Eur J Med Chem, 2018).

Data set [1] has as its system Leishmania amazonensis. Nature of the data set: Antileishmanial activity against Leishmania amazonensis MHOM/BR/77/LTB0016 promastigotes after 72 hrs by Alamarblue assay. The format is functional, organism-based. The note with it: MHOM/BR/77/LTB0016, 72 h. In short, it runs like this: (§1)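 Log-phase promastigotes (10⁵/well, grown in Schneider's medium with 10% FBS at 26 °C) added to serial compound dilutions in phenol red-free RPMI 1640 with 10% heat-inactivated FBS, plus 10% alamarBlue. Incubated 72 h at 27 °C in the dark. Read at 560 nm against 590 nm reference. Single-concentration screen at 25 µM. IC50 by non-linear regression. Three experiments, each in duplicate.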
In general terms: Resazurin is reduced to fluorescent resorufin, in cell work by metabolically active cells.

In data set [2] the test system is Leishmania donovani. Nature of the data set: Antileishmanial activity against Leishmania donovani MHOM/IN/90/GE1F8R promastigotes after 72 hrs by Alamarblue assay. The format is functional, organism-based. In short, it runs like this:
as §1

Data set [3] concerns Leishmania amazonensis. Nature of the data set: Antileishmanial activity against Leishmania amazonensis MHOM/BR/77/LTB0016 amastigotes infected in mouse J774A.1 cells assessed as reduction in transformation of rescued amastigotes to promastiogtes after 24 hrs by Alamarblue assay. Type of data set: functional, organism-based. The note with it: MHOM/BR/77/LTB0016, J774.A1, 24 h.

The nature of data set [4]: Cytotoxicity against mouse J774A.1 cells. Type of data set: cell-based, J774.A1.
For data set [5], the system named is Leishmania amazonensis. In words: Potency index, ratio of miltefosine IC50 to compound IC50 for Leishmania amazonensis MHOM/BR/77/LTB0016 amastigotes infected in mouse J774A.1 cells. Type of data set: functional.
For data set [6], the system named is Leishmania amazonensis. Nature of the data set: Induction of mitochondrial membrane potential loss in Leishmania amazonensis MHOM/BR/77/LTB0016 promastigotes at antileishmanial IC90 after 24 hrs by JC-1 staining-based spectrofluorometric analysis. Type of data set: functional, organism-based.
The nature of data set [7]: Selectivity index, ratio of CC50 for mouse J774A.1 cells to IC50 for Leishmania amazonensis MHOM/BR/77/LTB0016 amastigotes infected in mouse J774A.1 cells. Type of data set: toxicity, cell-based. Particulars: read-out: Ratio CC50/IC50. In short, it runs like this: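 SI = CC50 in J774A.1 macrophages divided by IC50 against intracellular L. amazonensis amastigotes.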

For data set [8], the system named is Leishmania donovani. In words: Antileishmanial activity against Leishmania donovani MHOM/SD/00/1S-2D promastigotes preincubated for 2 hrs followed by compound wash measured after 48 hrs by MTT assay. The format is functional, organism-based.
The subject of data set [9] is Leishmania donovani. Nature of the data set: Antileishmanial activity against Leishmania donovani MHOM/IN/90/GE1F8R promastigotes at 25 uM after 72 hrs by Alamarblue assay relative to control. Type of data set: functional. In a few lines:
as §1

The test system of data set [10] is Leishmania amazonensis. In words: Antileishmanial activity against Leishmania amazonensis MHOM/BR/77/LTB0016 promastigotes at 25 uM after 72 hrs by Alamarblue assay relative to control. Type of data set: functional. In short, it runs like this:
as §1

Calls of active or inactive are those of the source. No cut-off for these calls is given here.

As for `O=C1C=C(N2CCCCC2)c2cccc3cccc1c23`, the IC50 with Leishmania amazonensis [1] and in the data set with Leishmania donovani [2] was greater than 25 µM throughout.

Take `O=C1C(N2CCOCC2)=Cc2cccc3cccc1c23`: the IC50 with Leishmania amazonensis [1] and with Leishmania donovani [2] was greater than 25 µM in each case.

As for `O=C1C=Cc2cccc3ccc(N4CCN(Cc5ccccc5)CC4)c1c23`, the values for the IC50 in the data set on Leishmania amazonensis [1], with Leishmania amazonensis [3] and in the data set on Leishmania donovani [2] were 11.6 µM, 0.6 µM and 14 µM, respectively. Moreover, in data set [4], it took 91.7 µM to reach half-maximal cytotoxicity (CC50). Also, the “Ratio IC50” value in the data set with Leishmania amazonensis [5] is 3 - 5. Moreover, in the data set with Leishmania amazonensis [6], the result was inactive. The selectivity ratio in data set [7] worked out at 153.

Regarding `O=C1C=Cc2cccc3ccc(N4CCCCC4)c1c23`, the IC50 in the data set with Leishmania amazonensis [1] and with Leishmania donovani [2] was greater than 25 µM throughout.

Consider `CN(CCO)c1ccc2cccc3c2c1C(=O)C=C3`, for which the IC50 in the data set with Leishmania amazonensis [1] and in the data set with Leishmania donovani [2] was greater than 25 µM each time.

Take `O=C1C=Cc2cccc3ccc(O)c1c23`: the IC50 in the data set with Leishmania amazonensis [1] and with Leishmania donovani [2] was greater than 25 µM in each case.

For the compound `CN(C)CCNC1=Cc2cccc3cccc(c23)C1=O`, the IC50 (usually the concentration needed to halve the response being measured) is 6 µM with Leishmania amazonensis [1], 0.9 µM in the data set with Leishmania amazonensis [3] and 9.6 µM in the data set on Leishmania donovani [2]. For the same compound, it took 122 µM to reach half-maximal cytotoxicity in data set [4] (CC50). Moreover, in the data set on Leishmania amazonensis [5], the “Ratio IC50” value is given as 3 - 5. The result with Leishmania amazonensis [6] was Active. In addition, the selectivity ratio in data set [7] came to 136.

For the compound `O=C1C=Cc2c(NCc3ccccc3)ccc3cccc1c23`, the IC50 in the data set with Leishmania amazonensis [1] and in the data set on Leishmania donovani [2] was greater than 25 µM in each case.

With `O=C1C=C(NCc2ccccc2)c2cccc3cccc1c23`, the IC50 in the data set with Leishmania amazonensis [1] and with Leishmania donovani [2] was greater than 25 µM each time.

`O=C1C=C(N2CCN(c3ncccn3)CC2)c2cccc3cccc1c23`: the concentration for half-maximal inhibition (IC50) with Leishmania amazonensis [1] and with Leishmania donovani [2] was greater than 25 µM throughout.

Take `CN(C)CCNC1=CC(=O)c2cccc3cccc1c23`: the IC50 in the data set on Leishmania amazonensis [1] worked out at 2.1 µM; in the data set on Leishmania amazonensis [3] it was 0.6 µM; with Leishmania donovani [2], 4.3 µM. Further, the CC50 – broadly, the concentration that lowers cell viability or growth by half – in [4] is 95.6 µM. Further, the “Ratio IC50” value in the data set on Leishmania amazonensis [5] is recorded as 3 - 5. Besides, the outcome with Leishmania amazonensis [6] was Active. In data set [7], the selectivity ratio stood at 159.

As for `N#Cc1ccc(Nc2ccc3cccc4c3c2C(=O)C=C4)cc1`, the IC50 with Leishmania amazonensis [1] and with Leishmania donovani [2] was greater than 25 µM each time.

Consider `O=C1C(Nc2ccccn2)=Cc2cccc3cccc1c23`, for which the IC50 in the data set on Leishmania amazonensis [1] and in the data set with Leishmania donovani [2] was greater than 25 µM throughout.

For the compound `COC1=Cc2cccc3ccc(-c4ccccc4)c(c23)C1=O`, in the data set on Leishmania donovani [8], the IC50 lay within 35 to 40 µM.

As to `CCCNc1ccc2cccc3c2c1C(=O)C=C3`, the IC50 in the data set with Leishmania amazonensis [1] and in the data set on Leishmania donovani [2] was greater than 25 µM in each case.

With `Nc1ccc2cccc3c2c1C(=O)C=C3`, the IC50 in the data set on Leishmania amazonensis [1] was 26.2 µM; with Leishmania donovani [2] it was greater than 25 µM.

Regarding `O=C1C=C(N2CCN(Cc3ccccc3)CC2)c2cccc3cccc1c23`, the IC50 with Leishmania amazonensis [1] was 9.7 µM; in the data set on Leishmania amazonensis [3], 1.1 µM; with Leishmania donovani [2], 24 µM. For the same compound, it took 28.5 µM to reach half-maximal cytotoxicity in data set [4] (CC50). Moreover, in the data set on Leishmania amazonensis [6], the outcome was Active. For the same compound, the selectivity ratio in data set [7] came out at 26.

Regarding `CCCNC1=Cc2cccc3cccc(c23)C1=O`, the IC50 with Leishmania amazonensis [1] and with Leishmania donovani [2] was greater than 25 µM in each case. In addition, the Activity with Leishmania donovani [9] and with Leishmania amazonensis [10] was less than 25% in each case.

Turning to `O=C1C(O)=Cc2cccc3ccc(-c4ccccc4)c1c23`, in the data set with Leishmania donovani [8], the IC50 was in the range of 35 to 40 µM.

Regarding `O=C1C(N2CCN(c3ncccn3)CC2)=Cc2cccc3cccc1c23`, the IC50 in the data set on Leishmania amazonensis [1] and with Leishmania donovani [2] was greater than 25 µM throughout.

For `CCCCCCCCCCCCCCCCOP(=O)([O-])OCC[N+](C)(C)C` [MILTEFOSINE], the IC50 turned out to be 6.5 µM in the data set with Leishmania amazonensis [1], 3.1 µM in the data set with Leishmania amazonensis [3] and 3.3 µM in the data set with Leishmania donovani [2]. Besides, in data set [4], it took 73.7 µM to reach half-maximal cytotoxicity (CC50). Moreover, in the data set with Leishmania amazonensis [6], the result was Active. Besides, the selectivity ratio in data set [7] was 23.8.

As to `CCCNC1=CC(=O)c2cccc3cccc1c23`, the IC50 in the data set on Leishmania amazonensis [1] and in the data set on Leishmania donovani [2] was greater than 25 µM throughout.

Regarding `CN(C)CCNc1ccc2cccc3c2c1C=CC3=O`, the results for the IC50 with Leishmania amazonensis [1] and in the data set on Leishmania donovani [2] were 7.2 µM and 32.7 µM, respectively.

Take `CN(CCO)C1=CC(=O)c2cccc3cccc1c23`: the IC50 with Leishmania amazonensis [1] and with Leishmania donovani [2] was greater than 25 µM each time.

On to `O=C1C(NCc2ccccc2)=Cc2cccc3cccc1c23`, for which the IC50 with Leishmania amazonensis [1] and with Leishmania donovani [2] was greater than 25 µM throughout.

For `O=C1C=Cc2cccc3ccc(N4CCOCC4)c1c23`, the IC50 with Leishmania amazonensis [1] and in the data set with Leishmania donovani [2] was greater than 25 µM throughout.

In the case of `O=C1C=Cc2cccc3ccc(Nc4ccccn4)c1c23`, the IC50 in the data set on Leishmania amazonensis [1] and in the data set on Leishmania donovani [2] was greater than 25 µM each time.

As for `N#Cc1ccc(NC2=Cc3cccc4cccc(c34)C2=O)cc1`, the IC50 in the data set with Leishmania amazonensis [1] and in the data set on Leishmania donovani [2] was greater than 25 µM in each case.

For `O=C1C(N2CCN(Cc3ccccc3)CC2)=Cc2cccc3cccc1c23`, the IC50 in the data set with Leishmania amazonensis [1] amounted to 24 µM; with Leishmania amazonensis [3] it was 2.4 µM; in the data set on Leishmania donovani [2], 26.4 µM. In data set [4], it took 122 µM to reach half-maximal cytotoxicity (CC50). The outcome in the data set with Leishmania amazonensis [6] was inactive. Besides, the selectivity ratio in [7] is 51.

For the compound `O=C1C=Cc2cccc3ccc(NCc4ccccc4)c1c23`, the IC50 in the data set with Leishmania amazonensis [1] came out at 3.5 µM; in the data set with Leishmania amazonensis [3] it was 2.3 µM; with Leishmania donovani [2], 8.3 µM. In data set [4], this compound yielded a CC50 of 9.4 µM. Further, the outcome in the data set with Leishmania amazonensis [6] was Active. Besides, in [7], the selectivity ratio came out at 4.1.

In the case of `O=C1C(Nc2cccnc2)=Cc2cccc3cccc1c23`, the IC50 with Leishmania amazonensis [1] and in the data set with Leishmania donovani [2] was greater than 25 µM in each case. Moreover, the Activity with Leishmania donovani [9] and in the data set on Leishmania amazonensis [10] was less than 25% in each case.

Consider `O=C1C(Nc2ccccc2)=Cc2cccc3cccc1c23`, for which the IC50 in the data set on Leishmania amazonensis [1] and with Leishmania donovani [2] was greater than 25 µM in each case.

Turning to `O=C1C=C(N2CCOCC2)c2cccc3cccc1c23`, the IC50 in the data set on Leishmania amazonensis [1] and with Leishmania donovani [2] was greater than 25 µM throughout.

As for `CN(C)CCNc1ccc2cccc3c2c1C(=O)C=C3`, the IC50 turned out to be 1.4 µM in the data set on Leishmania amazonensis [1], 0.7 µM with Leishmania amazonensis [3] and 2.8 µM in the data set with Leishmania donovani [2]. For the same compound, the CC50 in data set [4] came to 38.9 µM. For the same compound, the outcome with Leishmania amazonensis [6] was Active. In data set [7], the selectivity ratio turned out to be 55.6.

On to `NC1=Cc2cccc3cccc(c23)C1=O`, for which the IC50 in the data set on Leishmania amazonensis [1] and with Leishmania donovani [2] was greater than 25 µM each time. Further, the Activity in the data set on Leishmania donovani [9] and in the data set with Leishmania amazonensis [10] was less than 25% in each case.

Consider `O=C1C=Cc2c(N3CCN(Cc4ccccc4)CC3)ccc3cccc1c23`, for which the IC50 is 17.5 µM with Leishmania amazonensis [1] and 26.3 µM in the data set on Leishmania donovani [2].

As to `O=C1C=Cc2cccc3cccc1c23` [PERINAPHTHENONE], the IC50 in the data set on Leishmania amazonensis [1] and with Leishmania donovani [2] was greater than 25 µM throughout.

Take `O=C1C=Cc2cccc3ccc(Nc4cccnc4)c1c23`: the IC50 in the data set on Leishmania amazonensis [1] and in the data set with Leishmania donovani [2] was greater than 25 µM each time.

Take `O=C1C=Cc2cccc3ccc(Nc4ccccc4)c1c23`: the IC50 with Leishmania amazonensis [1] and in the data set on Leishmania donovani [2] was greater than 25 µM in each case.

On to `O=C1C=Cc2cccc3ccc(NCCO)c1c23`, for which the IC50 in the data set on Leishmania amazonensis [1] is 27.4 µM; with Leishmania donovani [2] it was greater than 25 µM.

For the compound `CN(CCO)C1=Cc2cccc3cccc(c23)C1=O`, the IC50 in the data set on Leishmania amazonensis [1] and in the data set on Leishmania donovani [2] was greater than 25 µM in each case. The Activity in the data set with Leishmania donovani [9] and in the data set on Leishmania amazonensis [10] was less than 25% throughout.

For the compound `O=C1C=Cc2cccc3ccc(N4CCN(c5ncccn5)CC4)c1c23`, the IC50 in the data set with Leishmania amazonensis [1] and in the data set on Leishmania donovani [2] was greater than 25 µM throughout.
